pIC50: −log10 of the molar value. Active and inactive are the calls of the source. No cut-off for these calls is given here.
Tests used:
A549 [1] = assay: Induction of apoptosis in human A549 cells assessed as early apoptotic cells at 0.5 uM after 48 hrs by Annexin V-FITC/propidium iodide staining-based flow cytometry (reference value: 0.47%); assay type: functional
A549 [2] = assay: Induction of apoptosis in human A549 cells assessed as necrotic cells at 0.25 uM after 48 hrs by Annexin V-FITC/propidium iodide staining-based flow cytometry (reference value: 0.06%); assay type: functional
Tubulin (Homo sapiens) [3] = molecular target: T1, Tubulin (Homo sapiens) (UniProt P68371+Q9H4B7+P0DPH7+P68366+Q13509+Q71U36+P04350+Q3ZCM7+P07437+P68363+Q9BQE3+Q6PEY2+Q13885+Q9BVA1+Q9BUF5); assay: Binding affinity to tubulin (unknown origin) at 4 uM by fluorescence assay; assay type: protein-complex assay; conditions: TDE = time-dependent effect
In short: (§1)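 Intrinsic fluorescence on tubulin binding. Compounds were mixed with tubulin (4 μM or 8 μM) in general tubulin buffer and incubated 30 min. Readings were excitation 430/emission 510 nm or excitation 365/emission 465 nm, with kinetic reads from mixing. ΔF = stable emission minus tubulin-only fluorescence. Optimal wavelengths were set by wavelength scanning.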

[4] = Drug resistance index, ratio of IC50 for vincristine-resistant human HCT8 cells to IC50 for human HCT8 cells; assay type: functional, HCT-8
In short: (§2)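 Drug resistance index = IC50 in the resistant line / IC50 in its parental line. […] Pairs: A549/CDDP vs A549, MCF-7/DOX vs MCF-7, A2780/TAX vs A2780, HCT-8/VCT vs HCT-8.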

A549 [5] = assay: Induction of apoptosis in human A549 cells assessed as total apoptotic cells at 1 uM after 48 hrs by Annexin V-FITC/propidium iodide staining-based flow cytometry; assay type: functional
A549 [6] = assay: Induction of apoptosis in human A549 cells assessed as total apoptotic cells at 0.75 uM after 48 hrs by Annexin V-FITC/propidium iodide staining-based flow cytometry; assay type: functional
A549 [7] = assay: Induction of apoptosis in human A549 cells assessed as viable cells at 0.5 uM after 48 hrs by Annexin V-FITC/propidium iodide staining-based flow cytometry (reference value: 99.37%); assay type: functional; conditions: A549, 48 h, read-out: Activity
A549 [8] = assay: Induction of apoptosis in human A549 cells assessed as viable cells at 1 uM after 48 hrs by Annexin V-FITC/propidium iodide staining-based flow cytometry (reference value: 99.37%); assay type: functional; conditions: A549, 48 h, read-out: Activity
A549 [9] = assay: Induction of apoptosis in human A549 cells assessed as late apoptotic cells at 1 uM after 48 hrs by Annexin V-FITC/propidium iodide staining-based flow cytometry (reference value: 0.10%); assay type: functional
A2780 [10] = assay: Antiproliferative activity against human A2780 cells after 48 hrs by SRB method; assay type: functional, cell-based; conditions: A2780, 48 h
In short: (§3)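 SRB assay. Cells in DMEM high glucose with 10% FBS were seeded at 5000/well and grown 24 h; a day-0 plate was fixed at that point. Compounds were added in triplicate for 48 h. IC50 came from nonlinear regression of dose–response curves from at least two independent experiments.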

HepG2 = assay: Antiproliferative activity against human HepG2 cells after 48 hrs by SRB method; assay type: functional, cell-based; conditions: HepG2, 48 h; in short: as §3
[11] = Antiproliferative activity against human CNE2 cells after 48 hrs by SRB method; assay type: functional, cell-based; conditions: CNE-2, 48 h; in short: as §3
A549 [12] = assay: Cell cycle arrest in human A549 cells assessed as accumulation at G2/M phase at 7.81 to 250 nM after 24 hrs by Hoechst 33342 staining-based ArrayScanVTI analysis; assay type: functional
In short: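 A549 cells were seeded at 5000/well, cultured overnight, then treated 24 h over a 7.81–250 concentration series. Cells were fixed in prewarmed paraformaldehyde 10 min, permeabilized with Triton X-100, and nuclei stained with Hoechst 33342. Imaging was by ArrayScan VTI high-content analysis. Phase percentage = cells within a gated fluorescence intensity / total cells counted.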

A2780 [13] = assay: Antiproliferative activity against taxol-resistant human A2780 cells after 48 hrs by SRB method; assay type: functional, cell-based; conditions: A2780, 48 h; in short: as §3
MCF7 [14] = assay: Drug resistance index, ratio of IC50 for doxorubicin-resistant human MCF7 cells to IC50 for human MCF7 cells; assay type: functional; in short: as §2
A549 [15] = assay: Antiproliferative activity against cis-platinum-resistant human A549 cells after 48 hrs by SRB method; assay type: functional, cell-based; conditions: A549, 48 h
In short: (§4)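 SRB assay. Cells in DMEM high glucose with 10% FBS were seeded at 5000/well and grown 24 h; a day-0 plate was fixed at that point. Compounds were added in triplicate for 48 h. Cells were fixed with TCA at 4 °C for 1 h, stained with 0.4% SRB, and the dye was solubilized in 10 mM Tris pH 10.4. OD was read at 515 nm with day-0 OD subtracted. IC50 came from nonlinear regression of dose–response curves from at least two independent experiments.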

A549 [16] = assay: Induction of apoptosis in human A549 cells assessed as viable cells at 0.25 uM after 48 hrs by Annexin V-FITC/propidium iodide staining-based flow cytometry (reference value: 99.37%); assay type: functional; conditions: A549, 48 h, read-out: Activity
Tubulin (Homo sapiens) [17] = molecular target: T1, Tubulin (Homo sapiens); assay: Binding affinity to tubulin (unknown origin) at 4 uM after 30 mins by fluorescence assay; assay type: protein-complex assay; in short: as §1
[18] = Antiproliferative activity against human HCT8 cells after 48 hrs by SRB method; assay type: functional, cell-based; conditions: HCT-8, 48 h; in short: as §3
A549 [19] = assay: Antiproliferative activity against human A549 cells after 48 hrs by SRB method; assay type: functional, cell-based; conditions: A549, 48 h; in short: as §4
A549 [20] = assay: Induction of apoptosis in human A549 cells assessed as necrotic cells at 0.5 uM after 48 hrs by Annexin V-FITC/propidium iodide staining-based flow cytometry (reference value: 0.06%); assay type: functional
A549 [21] = assay: Induction of apoptosis in human A549 cells assessed as necrotic cells at 1 uM after 48 hrs by Annexin V-FITC/propidium iodide staining-based flow cytometry (reference value: 0.06%); assay type: functional
A549 [22] = assay: Induction of apoptosis in human A549 cells assessed as late apoptotic cells at 0.25 uM after 48 hrs by Annexin V-FITC/propidium iodide staining-based flow cytometry (reference value: 0.10%); assay type: functional
A549 [23] = assay: Induction of apoptosis in human A549 cells assessed as necrotic cells at 0.75 uM after 48 hrs by Annexin V-FITC/propidium iodide staining-based flow cytometry (reference value: 0.06%); assay type: functional
A549 [24] = assay: Induction of apoptosis in human A549 cells assessed as early apoptotic cells at 0.25 uM after 48 hrs by Annexin V-FITC/propidium iodide staining-based flow cytometry (reference value: 0.47%); assay type: functional
A549 [25] = assay: Induction of apoptosis in human A549 cells assessed as early apoptotic cells at 1 uM after 48 hrs by Annexin V-FITC/propidium iodide staining-based flow cytometry (reference value: 0.47%); assay type: functional
A549 [26] = assay: Induction of apoptosis in human A549 cells assessed as apoptotic cells after 48 hrs by Annexin V-FITC/propidium iodide staining-based flow cytometry; assay type: functional, cell-based
A549 [27] = assay: Induction of apoptosis in human A549 cells assessed as viable cells at 0.75 uM after 48 hrs by Annexin V-FITC/propidium iodide staining-based flow cytometry (reference value: 99.37%); assay type: functional; conditions: A549, 48 h, read-out: Activity
MCF7 [28] = assay: Antiproliferative activity against human MCF7 cells after 48 hrs by SRB method; assay type: functional, cell-based; conditions: MCF7, 48 h; in short: as §3
Tubulin (Homo sapiens) [29] = molecular target: T1, Tubulin (Homo sapiens); assay: Binding affinity to tubulin (unknown origin) after 30 mins by fluorescence assay; assay type: protein-complex assay; in short: as §1

CN(C)c1ccc(/C=C/C(=O)c2ccccc2-c2ccc(F)cc2)cc1
Activity (A549 [1]): 33.86% | Activity (A549 [2]): 4.95% | Activity (Tubulin (Homo sapiens) [3]): tde | Ratio IC50 [4]: 0.72 | Activity (A549 [5]): 83.88% | Activity (A549 [6]): 82.06% | viability at 0.5 µM (A549 [7]): 12.3% | viability at 1 µM (A549 [8]): 8.21% | Activity (A549 [9]): 42.86% | pIC50 (A2780 [10]): 7.03 | pIC50 (HepG2): 7.33 | pIC50 [11]: 7.52 | Activity (A549 [12]): Active | pIC50 (A2780 [13]): 7.31 | Ratio IC50 (MCF7 [14]): 0.68 | pIC50 (A549 [15]): 6.96 | viability at 0.25 µM (A549 [16]): 25.9% | Activity (Tubulin (Homo sapiens) [17]): Active | pIC50 [18]: 6.89 | pIC50 (A549 [19]): 7.14 | Activity (A549 [20]): 11.95% | Activity (A549 [21]): 7.91% | Activity (A549 [22]): 34.43% | Activity (A549 [23]): 9.38% | Activity (A549 [24]): 34.67% | Activity (A549 [25]): 41.02% | Activity (A549 [26]): Dose-dependent effect | viability at 0.75 µM (A549 [27]): 8.57% | pIC50 (MCF7 [28]): 6.64 | Activity (Tubulin (Homo sapiens) [29]): Dose-dependent effect

— ChEMBL document CHEMBL3393048, “Discovery of potent cytotoxic ortho-aryl chalcones as new scaffold targeting tubulin and mitosis with affinity-based fluorescence” (J Med Chem, 2014)
